# Reference: ChEMBL document CHEMBL3351353, “Molecular dynamics study-guided identification of cyclic amine structures as novel hydrophobic tail components of hPPARγ agonists” (Bioorg Med Chem Lett, 2014)
# Test: Thermodynamic solubility of the compound in phosphate buffer at pH 7.2 to 7.4 at 1 mg after 48 hrs by shake flask method
# Type: physicochemical
# Details: read-out: Therm_solubility
# Procedure, shortened: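 Shake-flask method: 1 mg of solid ground in an agate mortar, taken up in 1.0 mL of a 1:1 mixture of phosphate buffer (pH 7.2–7.4) and EtOH, shaken 48 h at 25 °C. An aliquot was filtered (0.45 µm), the filtrate diluted in CH₃CN and analysed by HPLC-UV at 254 nm. Concentration was calculated from a prior calibration curve and corrected for dilution.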
row,Compound,solubility thermodynamic at 48 h [µg/mL]
1,CCCOc1ccc(C[C@@H](Cc2ccccc2)C(=O)O)cc1CNC(=O)c1ccc(N2C3CC4CC(C3)CC2C4)cc1,< 10
2,CCCOc1ccc(C[C@@H](Cc2ccccc2)C(=O)O)cc1CNC(=O)c1ccc(N2CCCCC2)cc1,10
3,CCCOc1ccc(C[C@@H](Cc2ccccc2)C(=O)O)cc1CNC(=O)c1ccc(N2CC(C)(C)CC(C)(C)C2)cc1,< 10
4,CCCOc1ccc(C[C@@H](Cc2ccccc2)C(=O)O)cc1CNC(=O)c1ccc(N2CCCCCCC2)cc1,< 10
5,CCCOc1ccc(C[C@@H](Cc2ccccc2)C(=O)O)cc1CNC(=O)c1ccc(C23CC4CC(CC(C4)C2)C3)cc1,< 1

# More lines, now with the values ahead:
row,solubility thermodynamic at 48 h [µg/mL],Compound
1,10,CCCOc1ccc(C[C@@H](Cc2ccccc2)C(=O)O)cc1CNC(=O)c1ccc(N2C3CCCC2CC3)cc1
2,< 10,CCCOc1ccc(C[C@@H](Cc2ccccc2)C(=O)O)cc1CNC(=O)c1ccc(N2C3CCCC2CCC3)cc1
3,< 10,CCCOc1ccc(C[C@@H](Cc2ccccc2)C(=O)O)cc1CNC(=O)c1ccc(N2CCC(C)(C)CC2)cc1
4,< 10,CCCOc1ccc(C[C@@H](Cc2ccccc2)C(=O)O)cc1CNC(=O)c1ccc(N2CCCC(C)(C)C2)cc1
5,10,CCCOc1ccc(C[C@@H](Cc2ccccc2)C(=O)O)cc1CNC(=O)c1ccc(N2CC3CCC(C3)C2)cc1
